Source: PubChem BioAssay (several laboratories)
Cardio protect = myocardial damage modulation in H9c2 cells. 360,000 tested, 0.63% active. AID 588492. protection from H2O2 cell death, % at 20 µM. H9c2 cardiomyocytes, H2O2 injury protection, ATPLite, 2 h;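 active = compounds giving at least 50% protection of heart cells from peroxide-induced death in the single-dose screen, raw or plate-pattern-corrected value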;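 also: 0% = DMSO wells with peroxide and 100% = DMSO wells without peroxide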
DSG3 Ab inh = inhibitors of pemphigus antibody binding to human desmoglein-3 | DSG3-coupled beads, scFv-anti-DSG3-GFP binding, flow cytometry; stronger effect = lower value | binding (percent of control), % at 10 µM | 310,000 tested, 0.48% active | P32926;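 active = binding more than 3 SD below its plate's average and above zero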;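 also: hits lower antibody fragment binding to DSG3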
Exocytosis inh = lytic granule exocytosis inhibition; TALL-104 LAMP-1 surface exposure, flow cytometry; cells stimulated with thapsigargin and PMA; inhibition, % at 10 µM; 360,000 tested, 0.66% active; AID 651702;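 active = inhibition above about 55%, limit read from the data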
HNF4A DNA FP = change in binding of human HNF4 alpha to DNA | 360,000 tested, 0.3% active | HNF4a-FITC DNA binding, fluorescence polarization, 1 h | P41235 | activity change, % at 10 µM | AID 1224865; in the data active = activity change above about 30%, passing the limit was not always enough
Myeloid diff 2 = promotes myeloid progenitor differentiation. ER-HoxA9 myeloid progenitors, lysozyme-GFP differentiation, flow cytometry. calls only at 10 µM. 360,000 tested, 1% active;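 active = normalized GFP-positive differentiation at or above the plate's own cutoff, the solvent-only control mean plus 3 SD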;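 also: cells exposed to compound for four days before flow analysis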
SENP1 FRET inh = blocks the human SENP1 SUMO protease catalytic domain | Q9P0U3 | recombinant SENP1 catalytic domain, CyPet-SUMO1-YPet FRET cleavage | inhibition, % at 10 µM | 360,000 tested, 0.21% active;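 active = inhibition at least 30% at 10 µM, raw YFP signal under a set limit, fluorescence ratio 0.5 to 1.5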;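 also: 0% = enzyme with DMSO and 100% = no enzyme wells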
Target sequence (Q9P0U3 419-644 limits assumed): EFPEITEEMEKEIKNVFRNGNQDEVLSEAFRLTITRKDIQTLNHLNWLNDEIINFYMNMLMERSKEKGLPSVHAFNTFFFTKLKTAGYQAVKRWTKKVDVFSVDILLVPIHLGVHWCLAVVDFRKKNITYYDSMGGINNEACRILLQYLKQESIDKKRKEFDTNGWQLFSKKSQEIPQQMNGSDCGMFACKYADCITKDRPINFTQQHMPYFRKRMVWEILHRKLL
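Controls: no-enzyme wells low, DMSO-plus-enzyme wells high control. Test system: human recombinant His6-tagged SENP1 catalytic domain enzyme. Reagent: SFCypet-SUMO1-SFYpet FRET protein substrate, 25 nM final. Doses: one dose per compound, 10 µM, 0.5% DMSO. Detection: FRET, CFP and YFP emission. Timing: 50 min reaction at room temperature.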
Myeloid diff CP1 = compounds promoting myeloid differentiation. shares compounds with Myeloid diff 2. ER-HoxA9 myeloid progenitors, GFP/Mac1 double-positive flow. calls only. 2,300 tested, 2% active;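 active = share of green or green-and-red cells above 9 and 9% in run 1 or 4 and 3% in run 2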
GFP autofluor = counter-screen for myeloid differentiation promoters: compound fluorescence; shares compounds with Myeloid diff 2; ER-HoxA9 myeloid progenitors, no estrogen, GFP autofluorescence flow cytometry; vehicle wells 0%, positive control 100%; fluorescence response, % (concentration not given with the values); 2,300 tested, 7.4% active; AID 651707;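 active = over 5% cells positive for green fluorescent reporter, or over 2% positive for both it and APC stain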;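 also: range taken on the double positive population between DMSO and positive control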
* marks the source's active call; other numbers are inactive results; i = inactive; . = not tested or not shown; + = active, no number. Only some compounds are listed: those with a hit (about 3% of all), similar ones and a draw of the others.

SMILES | Cardio protect | DSG3 Ab inh | Exocytosis inh | HNF4A DNA FP | Myeloid diff 2 | SENP1 FRET inh | Myeloid diff CP1 | GFP autofluor
Cc1cccc(Nc2nc(NCC3CCCO3)nc(N)c2[N+](=O)[O-])c1 (centres undefined) | 1.4 | 101.1 | 25.3 | -1.4 | + | 0.4 | i | 0.0
CC1CC(C)CN(C(=O)Cn2nnc(-c3ccccc3)n2)C1 (centres undefined) | 4.8 | 114.8 | -0.8 | 1.0 | i | 0.5 | . | .
CCCCN1CC(COCc2ccccc2)Oc2cc(Br)ccc2S1(=O)=O (centres undefined) | -21.6 | 100.8 | 2.5 | -1.7 | i | -5.3 | . | .
CC(C)C/C(O)=C/c1nc2cc(Cl)ccc2oc1=O | -7.2 | 86.4 | 0.7 | -0.1 | i | -2.5 | i | 0.9
CSc1nc(O)c(/C=C2\C=Nc3ccccc32)[nH]1 | -2.2 | . | 2.3 | 2.2 | i | -127.5 | . | .
CCOC(=O)c1c(NC(=O)C(C)Sc2cccc[n+]2[O-])sc2c1CCN(Cc1ccccc1)C2 (centres undefined) | -4.0 | 164.2 | -1.7 | 4.3 | + | -25.0 | i | 0.4
Cc1cc[n+](-c2[nH]c(=O)sc2/C=N/N=C(\[O-])c2ccncc2)cc1C | 2.7 | 102.7 | 3.2 | 1.4 | i | 1.7 | . | .
O=[N+]([O-])c1cccc(-c2nc(-c3ccncc3)no2)c1 | 8.2 | 107.7 | 0.3 | 1.3 | + | 0.5 | i | 2.5
O=C1C=C(c2ccc(-c3ccccc3)cc2)C[C@@H](c2ccc(Cl)cc2)C1 | -11.1 | 94.6 | 2.8 | 1.8 | i | 2.0 | i | 0.3
O=C(CCc1nc2ccccc2c(=O)[nH]1)N1CCCc2ccccc21 | 66.8* | 94.5 | -4.1 | 2.1 | + | -47.6 | i | 1.6
Cc1ccc2c(c1)S/C(=C\c1cccc[n+]1C)N2CCO | -10.7 | 105.3 | -3.7 | 6.0 | + | -26.3 | i | 68.1*
O=C1Nc2c(Cl)cccc2C1=O | -5.4 | . | -2.5 | -4.0 | i | -1.0 | . | .
Cc1cnc(NC(=O)Cc2ccccc2Cl)s1 | -3.9 | 100.2 | -13.5 | 1.6 | i | -0.9 | i | 0.0
CCCCOCCCNC(=O)N[C@H](C(=O)OC)C(C)C | 4.3 | 102.0 | 2.1 | 0.2 | + | -0.7 | i | 0.0
CCCC1=[N+](CC(=O)c2ccccc2)CCn2c(C)ccc21 | -20.0 | . | -0.8 | 1.2 | + | -13.8 | i | 0.0
CC(C)[C@H](NC(=O)c1ccccc1)C(=O)OCC(=O)N1CCN(C(=O)c2ccco2)CC1 | 1.4 | 100.8 | -0.7 | 1.2 | i | -0.9 | . | .
CC(=O)c1sc(NC(=O)CS(=O)(=O)c2ccc(F)cc2)nc1C | 3.5 | 105.6 | -4.1 | 1.9 | i | -10.0 | . | .
CC(=O)Oc1ccc(N(C(C)=O)S(=O)(=O)c2ccc(Cl)cc2)c2ccccc12 | -17.9 | 111.3 | 12.1 | 1.6 | i | 0.3 | . | .
CCCn1c(N)c(C(=O)CSc2nnc3ccccn23)c(=O)n(C)c1=O | -2.2 | 101.7 | 1.3 | -3.0 | i | 0.2 | . | .
N#CC1C=Cc2c(ccc3ccccc23)N1C(=O)c1ccccc1 (centres undefined) | -4.7 | . | 6.8 | -2.5 | . | -33.2 | . | .
N#CC1=C(N)Oc2cc(N)ccc2C1c1ccsc1 (centres undefined) | 2.8 | 94.8 | 5.4 | 3.9 | i | -25.1 | . | .
O=C(NC1CCCCCCC1)C1CCN(c2nc3ccccc3o2)CC1 | -9.1 | 95.6 | -1.9 | -0.6 | i | -8.0 | i | 0.6
CC1=NN(c2ccccc2)C(=O)C1C=Nc1ccccc1O (centres undefined) | 37.3 | 98.4 | 0.0 | -1.5 | + | 7.4 | i | 0.7
COc1c2ccoc2c(OC[C@@H](O)C(C)(C)OC)c2oc(=O)ccc12 | 1.3 | 101.1 | 9.9 | 6.4 | i | -153.8 | . | .
